# PMC5788414 (Journal of Medicinal Chemistry, 2017)
# Peptide text beside a SMILES is read from it. * marks the point of attachment. Cbz = O=C(OCc1ccccc1)*
# Experiments:
# [1] = test system: RS4;11 acute leukemia cell line; test: Cell growth inhibition; format: cell-based, human; conditions: for times less potent than 15 in cell growth inhibition: comparator 15; for times less potent than 23 in cell growth inhibition: comparator 23; for times more potent than 9 in cell growth inhibition: comparator 9
# [2] = test system: BRD2, BRD3, and BRD4 proteins; test: Western blotting of BET protein levels in RS4; format: cell-based, human; conditions: RS4;11 cells; for Effect of pretreatment on degradation of BRD2, BRD3, and BRD4 induced by 23: 2 h pretreatment, then 3 h treatment with 23 at 1 nM
# BRD2 = BRD2 (Homo sapiens, UniProt P25440); test: Western blotting of BRD2 protein level in RS4; format: cell-based; conditions: RS4;11 cells, 3 h treatment, Western blot
# How it was run: (§1)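 RS4;11 cells (2 × 10⁶/well) were treated with the test compound at the indicated concentrations for 3 h or 24 h. Cells were lysed in RIPA buffer with protease inhibitors. Lysate (20 μg per lane) was separated by SDS–PAGE, blotted onto PVDF, and probed with BRD2, BRD3 and BRD4 antibodies, with GAPDH as the loading control.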
# BRD4 = BRD4 (Homo sapiens, UniProt O60885); test: Western blotting of BRD4 protein level in RS4; format: cell-based; conditions: RS4;11 cells, 3 h treatment, Western blot
# How it was run: as §1
# BRD3 = BRD3 (Homo sapiens, UniProt Q15059); test: Western blotting of BRD3 protein level in RS4; format: cell-based; conditions: RS4;11 cells, 3 h treatment, Western blot
# How it was run: as §1
# BRD2, BRD3, and BRD4 = test: FP-based competitive binding assays, BET proteins overall; conditions: binding to BRD2, BRD3, BRD4; comparator 8
# Chain of BRD2 (P25440 whole entry): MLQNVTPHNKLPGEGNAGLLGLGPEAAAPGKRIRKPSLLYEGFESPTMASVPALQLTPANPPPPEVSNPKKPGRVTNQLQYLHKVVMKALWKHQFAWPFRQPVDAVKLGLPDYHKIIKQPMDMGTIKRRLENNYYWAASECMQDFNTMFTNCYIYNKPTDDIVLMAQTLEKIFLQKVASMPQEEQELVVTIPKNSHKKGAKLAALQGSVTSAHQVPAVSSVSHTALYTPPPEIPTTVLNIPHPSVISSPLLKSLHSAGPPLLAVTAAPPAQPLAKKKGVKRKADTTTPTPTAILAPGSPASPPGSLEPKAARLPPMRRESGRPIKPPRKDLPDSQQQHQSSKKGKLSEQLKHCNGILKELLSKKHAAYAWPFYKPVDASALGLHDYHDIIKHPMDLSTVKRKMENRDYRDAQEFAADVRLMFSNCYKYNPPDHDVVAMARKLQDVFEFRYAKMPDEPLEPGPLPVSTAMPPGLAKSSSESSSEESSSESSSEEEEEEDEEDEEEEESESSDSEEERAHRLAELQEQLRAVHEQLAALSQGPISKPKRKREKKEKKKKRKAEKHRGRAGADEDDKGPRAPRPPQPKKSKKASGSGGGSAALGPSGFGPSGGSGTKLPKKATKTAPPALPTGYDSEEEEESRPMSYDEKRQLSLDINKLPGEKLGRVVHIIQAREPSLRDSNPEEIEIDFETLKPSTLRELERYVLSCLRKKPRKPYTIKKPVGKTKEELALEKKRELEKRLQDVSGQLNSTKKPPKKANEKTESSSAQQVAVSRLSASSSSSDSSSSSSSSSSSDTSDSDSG
# Chain of BRD3 (Q15059 whole entry): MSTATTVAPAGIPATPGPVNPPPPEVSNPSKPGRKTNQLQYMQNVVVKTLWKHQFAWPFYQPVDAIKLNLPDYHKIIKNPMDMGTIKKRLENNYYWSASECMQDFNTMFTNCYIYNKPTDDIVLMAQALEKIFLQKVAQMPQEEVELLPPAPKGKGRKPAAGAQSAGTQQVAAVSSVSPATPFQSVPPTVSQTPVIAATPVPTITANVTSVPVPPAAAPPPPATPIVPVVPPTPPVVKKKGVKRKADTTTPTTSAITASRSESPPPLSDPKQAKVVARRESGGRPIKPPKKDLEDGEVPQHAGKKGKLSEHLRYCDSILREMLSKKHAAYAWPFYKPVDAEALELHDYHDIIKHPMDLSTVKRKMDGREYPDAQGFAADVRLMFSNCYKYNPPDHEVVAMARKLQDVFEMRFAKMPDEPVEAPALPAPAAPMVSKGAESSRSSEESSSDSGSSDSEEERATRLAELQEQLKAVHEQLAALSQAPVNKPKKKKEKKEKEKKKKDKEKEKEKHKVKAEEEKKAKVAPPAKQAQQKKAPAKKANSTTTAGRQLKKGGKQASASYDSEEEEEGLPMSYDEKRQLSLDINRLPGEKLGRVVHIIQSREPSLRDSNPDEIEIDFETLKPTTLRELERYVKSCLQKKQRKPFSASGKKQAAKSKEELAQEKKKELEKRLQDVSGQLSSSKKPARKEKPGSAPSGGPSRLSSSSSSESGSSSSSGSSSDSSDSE
molecule,measurement,setting,value
"4-((3-Cyclopropyl-1-ethyl-1H-pyrazol-5-yl)amino)-7-(3,5-dimethylisoxazol-4-yl)-N-(2-((2-(2,6-dioxopiperidin-3-yl)-1,3-dioxoisoindolin-4-yl)amino)ethyl)-6-methoxy-9H-pyrimido[4,5-b]indole-2-carboxamide [Compound 17]",times less potent than 15 in cell growth inhibition,[1],10 times
"CC(C)C[C@@H](C=O)NC(=O)[C@H](CC(C)C)NC(=O)[C@H](CC(C)C)NC(=O)OCc1ccccc1 [MG-132, reference compound] (Cbz-Leu-Leu-Leu-aldehyde)","Effect of pretreatment on degradation of BRD2, BRD3, and BRD4 induced by 23",[2],completely block
"CCn1nc(C2CC2)cc1Nc1nc(C(=O)NCCCCCCc2cccc3c2CN(C2CCC(=O)NC2=O)C3=O)nc2[nH]c3cc(-c4c(C)noc4C)c(OC)cc3c12 (stereo not shown) [Compound 21, 4-((3-Cyclopropyl-1-ethyl-1H-pyrazol-5-yl)amino)-7-(3,5-dimethylisoxazol-4-yl)-N-(6-(2-(2,6-dioxopiperidin-3-yl)-1-oxoisoindolin-4-yl)hexyl)-6-methoxy-9H-pyrimido[4,5-b]indole-2-carboxamide]",Lowest concentration effective in decreasing the level of BRD2 protein,BRD2,0.3 nM
same,Lowest concentration effective in decreasing the level of BRD4 protein,BRD4,0.3 nM
same,Lowest concentration effective in decreasing the level of BRD3 protein,BRD3,0.1 nM
"CCn1nc(C2CC2)cc1Nc1nc(C(=O)NCCCCCCCNc2cccc3c2C(=O)N(C2CCC(=O)NC2=O)C3=O)nc2[nH]c3cc(-c4c(C)noc4C)c(OC)cc3c12 (stereo not shown) [Compound 12, 4-((3-Cyclopropyl-1-ethyl-1H-pyrazol-5-yl)amino)-7-(3,5-dimethylisoxazol-4-yl)-N-(7-((2-(2,6-dioxopiperidin-3-yl)-1,3-dioxoisoindolin-4-yl)amino)heptyl)-6-methoxy-9H-pyrimido[4,5-b]indole-2-carboxamide]",times more potent than 10 in cell growth inhibition,[1]; comparator 10,10 times
"CCn1nc(C2CC2)cc1Nc1nc(C(=O)NCCOCCCc2cccc3c2CN(C2CCC(=O)NC2=O)C3=O)nc2[nH]c3cc(-c4c(C)noc4C)c(OC)cc3c12 (stereo not shown) [Compound 22, 4-((3-Cyclopropyl-1-ethyl-1H-pyrazol-5-yl)amino)-7-(3,5-dimethylisoxazol-4-yl)-N-(2-(3-(2-(2,6-dioxopiperidin-3-yl)-1-oxoisoindolin-4-yl)propoxy)ethyl)-6-methoxy-9H-pyrimido[4,5-b]indole-2-carboxamide]",times less potent than 19 in cell growth inhibition,[1]; comparator 19,2 times
"CCn1nc(C2CC2)cc1Nc1nc(C(=O)NCCCCCc2cccc3c2CN(C2CCC(=O)N(C)C2=O)C3=O)nc2[nH]c3cc(-c4c(C)noc4C)c(OC)cc3c12 (stereo not shown) [Compound 26, 4-((3-Cyclopropyl-1-ethyl-1H-pyrazol-5-yl)amino)-7-(3,5-dimethylisoxazol-4-yl)-6-methoxy-N-(5-(2-(1-methyl-2,6-dioxopiperidin-3-yl)-1-oxoisoindolin-4-yl)pentyl)-9H-pyrimido[4,5-b]indole-2-carboxamide]",times less potent than 23 in cell growth inhibition,[1],> 600 times
same,"Effect on the level of BRD2, BRD3, and BRD4 proteins","[2]; 3 h treatment, Western blot",fails to induce degradation
"CCn1nc(C2CC2)cc1Nc1nc(C(=O)NCCCCCCCOc2cccc3c2C(=O)N(C2CCC(=O)NC2=O)C3=O)nc2[nH]c3cc(-c4c(C)noc4C)c(OC)cc3c12 (stereo not shown) [Compound 11, 4-((3-Cyclopropyl-1-ethyl-1H-pyrazol-5-yl)amino)-7-(3,5-dimethylisoxazol-4-yl)-N-(7-((2-(2,6-dioxopiperidin-3-yl)-1,3-dioxoisoindolin-4-yl)oxy)heptyl)-6-methoxy-9H-pyrimido[4,5-b]indole-2-carboxamide]",times more potent than 9 in cell growth inhibition,[1],10 times
"CNC(=O)c1ncc2c(n1)[nH]c1cc(-c3c(C)noc3C)c(OC)cc12 [Compound 28, 7-(3,5-Dimethylisoxazol-4-yl)-6-methoxy-N-methyl-9H-pyrimido[4,5-b]indole-2-carboxamide]",times less potent than 8 in binding affinity,"BRD2, BRD3, and BRD4",> 100 times
"CCn1nc(C2CC2)cc1Nc1nc(C(=O)NCCOCCCc2cccc3c2C(=O)N(C2CCC(=O)NC2=O)C3=O)nc2[nH]c3cc(-c4c(C)noc4C)c(OC)cc3c12 (stereo not shown) [Compound 19, 4-((3-Cyclopropyl-1-ethyl-1H-pyrazol-5-yl)amino)-7-(3,5-dimethylisoxazol-4-yl)-N-(2-(3-(2-(2,6-dioxopiperidin-3-yl)-1,3-dioxoisoindolin-4-yl)propoxy)ethyl)-6-methoxy-9H-pyrimido[4,5-b]indole-2-carboxamide]",times less potent than 18 in cell growth inhibition,[1]; comparator 18,2 times
"CCn1nc(C2CC2)cc1Nc1nc(C(=O)NCCCCc2cccc3c2CN(C2CCC(=O)NC2=O)C3=O)nc2[nH]c3cc(-c4c(C)noc4C)c(OC)cc3c12 (stereo not shown) [Compound 24, 4-((3-Cyclopropyl-1-ethyl-1H-pyrazol-5-yl)amino)-7-(3,5-dimethylisoxazol-4-yl)-N-(4-(2-(2,6-dioxopiperidin-3-yl)-1-oxoisoindolin-4-yl)butyl)-6-methoxy-9H-pyrimido[4,5-b]indole-2-carboxamide]",times less potent than 23 in cell growth inhibition,[1],19 times
same,Lowest concentration effective in decreasing the level of BRD2 protein,BRD2,3 nM
same,Lowest concentration effective in decreasing the level of BRD4 protein,BRD4,3 nM
same,Lowest concentration effective in decreasing the level of BRD3 protein,BRD3,1 nM
"4-((3-Cyclopropyl-1-ethyl-1H-pyrazol-5-yl)amino)-7-(3,5-dimethylisoxazol-4-yl)-N-(3-((2-(2,6-dioxopiperidin-3-yl)-1,3-dioxoisoindolin-4-yl)amino)propyl)-6-methoxy-9H-pyrimido[4,5-b]indole-2-carboxamide [Compound 16]",times less potent than 15 in cell growth inhibition,[1],5 times
"CCn1nc(C2CC2)cc1Nc1nc(C(=O)NCCCCNC(=O)COc2cccc3c2C(=O)N(C2CCC(=O)NC2=O)C3=O)nc2[nH]c3cc(-c4c(C)noc4C)c(OC)cc3c12 (stereo not shown) [Compound 9, 4-((3-Cyclopropyl-1-ethyl-1H-pyrazol-5-yl)amino)-7-(3,5-dimethylisoxazol-4-yl)-N-(4-(2-((2-(2,6-dioxopiperidin-3-yl)-1,3-dioxoisoindolin-4-yl)oxy)acetamido)butyl)-6-methoxy-9H-pyrimido[4,5-b]indole-2-carboxamide]",times more potent than 8 in cell growth inhibition,[1]; comparator 8,6 times
same,"Lowest concentrations effective in decreasing the level of BRD2, BRD3, and BRD4 proteins","[2]; 3 h treatment, Western blot",3 to 10 nM
"CCn1nc(C2CC2)cc1Nc1nc(C(=O)NCCCc2cccc3c2CN(C2CCC(=O)NC2=O)C3=O)nc2[nH]c3cc(-c4c(C)noc4C)c(OC)cc3c12 (stereo not shown) [Compound 25, 4-((3-Cyclopropyl-1-ethyl-1H-pyrazol-5-yl)amino)-7-(3,5-dimethylisoxazol-4-yl)-N-(3-(2-(2,6-dioxopiperidin-3-yl)-1-oxoisoindolin-4-yl)propyl)-6-methoxy-9H-pyrimido[4,5-b]indole-2-carboxamide]",times less potent than 23 in cell growth inhibition,[1],188 times
same,Lowest concentration effective in decreasing the level of BRD2 protein,BRD2,less potent and effective
same,Lowest concentration effective in decreasing the level of BRD4 protein,BRD4,10 nM
same,Lowest concentration effective in decreasing the level of BRD3 protein,BRD3,10 nM
"CCn1nc(C2CC2)cc1Nc1nc(C(=O)NCCCCNC(=O)CNc2cccc3c2C(=O)N(C2CCC(=O)NC2=O)C3=O)nc2[nH]c3cc(-c4c(C)noc4C)c(OC)cc3c12 (stereo not shown) [Compound 10, 4-((3-Cyclopropyl-1-ethyl-1H-pyrazol-5-yl)amino)-7-(3,5-dimethylisoxazol-4-yl)-N-(4-(2-((2-(2,6-dioxopiperidin-3-yl)-1,3-dioxoisoindolin-4-yl)amino)acetamido)butyl)-6-methoxy-9H-pyrimido[4,5-b]indole-2-carboxamide]",times more potent than 9 in cell growth inhibition,[1],2 times
"CCn1nc(C2CC2)cc1Nc1nc(C(=O)NCCCCCCNc2cccc3c2C(=O)N(C2CCC(=O)NC2=O)C3=O)nc2[nH]c3cc(-c4c(C)noc4C)c(OC)cc3c12 (stereo not shown) [Compound 13, 4-((3-Cyclopropyl-1-ethyl-1H-pyrazol-5-yl)amino)-7-(3,5-dimethylisoxazol-4-yl)-N-(6-((2-(2,6-dioxopiperidin-3-yl)-1,3-dioxoisoindolin-4-yl)amino)hexyl)-6-methoxy-9H-pyrimido[4,5-b]indole-2-carboxamide]",times less potent than 12 in cell growth inhibition,[1]; comparator 12,3 times
"CCn1nc(C2CC2)cc1Nc1nc(C(=O)NCCCCNc2cccc3c2C(=O)N(C2CCC(=O)NC2=O)C3=O)nc2[nH]c3cc(-c4c(C)noc4C)c(OC)cc3c12 (stereo not shown) [Compound 15, 4-((3-Cyclopropyl-1-ethyl-1H-pyrazol-5-yl)amino)-7-(3,5-dimethylisoxazol-4-yl)-N-(4-((2-(2,6-dioxopiperidin-3-yl)-1,3-dioxoisoindolin-4-yl)amino)butyl)-6-methoxy-9H-pyrimido[4,5-b]indole-2-carboxamide]",times less potent than 14 in cell growth inhibition,[1]; comparator 14,~3 times
"Nc1cccc2c1CN(C1CCC(=O)NC1=O)C2=O (stereo not shown) [lenalidomide, reference compound]","Effect of pretreatment on degradation of BRD2, BRD3, and BRD4 induced by 23",[2],effectively blocks
"NS(=O)(=O)OC[C@@H]1C[C@@H](n2ccc3c(N[C@H]4CCc5ccccc54)ncnc32)C[C@@H]1O [MLN4924, reference compound]","Effect of pretreatment on degradation of BRD2, BRD3, and BRD4 induced by 23",[2],completely block
